In the M2OR odorant receptor database:

How the values were obtained:
Conditions in all cases: stereoisomer not certain
UniProt Q8VFP5 = target: T1, UniProt Q8VFP5
T1 sequence (whole entry): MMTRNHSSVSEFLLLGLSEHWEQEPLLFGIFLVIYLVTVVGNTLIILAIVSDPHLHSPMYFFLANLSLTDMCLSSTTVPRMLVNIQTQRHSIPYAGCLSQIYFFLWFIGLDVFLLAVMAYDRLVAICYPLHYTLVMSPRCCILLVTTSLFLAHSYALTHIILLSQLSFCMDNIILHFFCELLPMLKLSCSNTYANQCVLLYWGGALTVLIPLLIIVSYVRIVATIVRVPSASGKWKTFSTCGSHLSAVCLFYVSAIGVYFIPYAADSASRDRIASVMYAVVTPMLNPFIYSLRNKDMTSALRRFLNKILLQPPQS
How it was run: (§1)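 Each entry records the cell line, G-protein, co-transfected protein and tags used. Methods varied with the source, often transient luciferase assays in mammalian cell lines. A receptor–molecule pair is called responsive (active) if the original authors judged its signal statistically different from baseline and non-responsive (inactive) otherwise.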

UniProt Q8VG01 = target: T2, UniProt Q8VG01
T2 sequence (whole entry): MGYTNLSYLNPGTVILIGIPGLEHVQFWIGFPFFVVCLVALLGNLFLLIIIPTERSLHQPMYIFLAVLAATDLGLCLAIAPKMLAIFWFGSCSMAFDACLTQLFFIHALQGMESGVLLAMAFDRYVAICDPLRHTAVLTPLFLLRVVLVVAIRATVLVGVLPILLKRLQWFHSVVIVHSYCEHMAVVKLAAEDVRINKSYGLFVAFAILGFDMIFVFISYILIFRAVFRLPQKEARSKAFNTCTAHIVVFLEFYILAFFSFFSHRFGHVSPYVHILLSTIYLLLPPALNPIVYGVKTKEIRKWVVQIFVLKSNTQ
How it was run: as §1

UniProt Q8VG27 = target: T3, UniProt Q8VG27
T3 sequence (whole entry): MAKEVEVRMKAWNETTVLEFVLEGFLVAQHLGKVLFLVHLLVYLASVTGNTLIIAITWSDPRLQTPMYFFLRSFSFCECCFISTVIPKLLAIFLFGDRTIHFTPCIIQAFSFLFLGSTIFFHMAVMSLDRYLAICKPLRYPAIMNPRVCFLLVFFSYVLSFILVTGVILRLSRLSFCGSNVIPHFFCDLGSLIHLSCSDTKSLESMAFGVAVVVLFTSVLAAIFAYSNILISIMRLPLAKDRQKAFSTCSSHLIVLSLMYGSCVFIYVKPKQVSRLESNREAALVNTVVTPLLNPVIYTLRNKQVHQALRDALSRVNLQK
How it was run: as §1

UniProt Q8VG53 = target: T4, UniProt Q8VG53
T4 sequence (whole entry): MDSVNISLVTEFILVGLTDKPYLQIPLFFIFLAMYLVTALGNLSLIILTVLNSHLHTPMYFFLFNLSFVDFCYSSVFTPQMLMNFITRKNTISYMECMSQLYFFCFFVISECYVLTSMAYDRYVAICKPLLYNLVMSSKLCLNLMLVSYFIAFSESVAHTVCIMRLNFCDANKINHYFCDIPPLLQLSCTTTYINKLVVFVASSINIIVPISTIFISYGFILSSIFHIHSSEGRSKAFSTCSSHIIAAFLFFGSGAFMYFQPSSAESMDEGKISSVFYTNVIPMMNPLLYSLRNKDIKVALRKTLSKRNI
How it was run: as §1

UniProt Q8VG64 = target: T5, UniProt Q8VG64
T5 sequence (whole entry): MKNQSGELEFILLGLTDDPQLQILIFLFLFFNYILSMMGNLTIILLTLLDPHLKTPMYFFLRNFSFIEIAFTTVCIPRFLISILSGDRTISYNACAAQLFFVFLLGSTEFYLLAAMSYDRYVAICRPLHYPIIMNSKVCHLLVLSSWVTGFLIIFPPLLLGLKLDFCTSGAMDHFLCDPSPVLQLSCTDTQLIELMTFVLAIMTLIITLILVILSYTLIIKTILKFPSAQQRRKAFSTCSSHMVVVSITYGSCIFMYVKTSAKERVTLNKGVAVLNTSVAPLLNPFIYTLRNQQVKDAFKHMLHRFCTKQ
How it was run: as §1

UniProt Q8VGB9 = target: T6, UniProt Q8VGB9
T6 sequence (whole entry): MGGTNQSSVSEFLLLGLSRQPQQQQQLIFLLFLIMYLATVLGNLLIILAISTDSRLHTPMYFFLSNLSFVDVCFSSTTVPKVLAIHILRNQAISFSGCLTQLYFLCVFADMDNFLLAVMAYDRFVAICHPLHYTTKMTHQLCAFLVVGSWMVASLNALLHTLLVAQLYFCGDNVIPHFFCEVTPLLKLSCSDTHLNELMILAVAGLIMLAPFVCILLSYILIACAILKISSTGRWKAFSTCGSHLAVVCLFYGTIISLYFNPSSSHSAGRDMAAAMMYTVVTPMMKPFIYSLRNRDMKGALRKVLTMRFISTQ
How it was run: as §1

UniProt Q8VG28 = target: UniProt Q8VG28
UniProt Q8VG28, sequence (Q8VG28 as listed by the source): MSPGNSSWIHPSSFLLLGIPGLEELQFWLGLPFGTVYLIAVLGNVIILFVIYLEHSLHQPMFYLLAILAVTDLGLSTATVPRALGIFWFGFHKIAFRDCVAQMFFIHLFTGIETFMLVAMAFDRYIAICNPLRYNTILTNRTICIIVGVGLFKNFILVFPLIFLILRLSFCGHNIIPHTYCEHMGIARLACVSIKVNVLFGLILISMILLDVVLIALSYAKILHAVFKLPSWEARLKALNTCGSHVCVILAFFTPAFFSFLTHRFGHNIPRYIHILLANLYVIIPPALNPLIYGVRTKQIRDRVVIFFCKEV
How it was run: as §1

UniProt Q8VFZ6 = target: T7, UniProt Q8VFZ6
T7 sequence (whole entry): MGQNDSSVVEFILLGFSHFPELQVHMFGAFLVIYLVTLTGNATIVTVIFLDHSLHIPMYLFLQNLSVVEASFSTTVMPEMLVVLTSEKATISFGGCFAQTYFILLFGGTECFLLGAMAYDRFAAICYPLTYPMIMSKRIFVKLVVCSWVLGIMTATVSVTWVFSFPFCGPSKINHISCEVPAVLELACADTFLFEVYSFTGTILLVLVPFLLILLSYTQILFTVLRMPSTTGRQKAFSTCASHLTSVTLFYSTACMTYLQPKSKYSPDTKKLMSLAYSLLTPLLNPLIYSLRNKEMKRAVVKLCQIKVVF
How it was run: as §1

UniProt Q8VG22 = target: T8, UniProt Q8VG22
T8 sequence (whole entry): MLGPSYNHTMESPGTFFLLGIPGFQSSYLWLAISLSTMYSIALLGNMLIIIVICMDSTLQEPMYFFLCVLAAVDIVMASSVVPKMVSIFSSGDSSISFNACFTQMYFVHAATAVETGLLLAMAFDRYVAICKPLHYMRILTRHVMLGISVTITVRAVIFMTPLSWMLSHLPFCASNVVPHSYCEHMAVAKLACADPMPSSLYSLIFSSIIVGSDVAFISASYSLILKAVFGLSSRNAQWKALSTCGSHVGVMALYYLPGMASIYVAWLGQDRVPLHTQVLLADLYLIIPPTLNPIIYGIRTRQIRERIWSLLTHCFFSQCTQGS
How it was run: as §1

UniProt Q8VG49 = target: T9, UniProt Q8VG49
T9 sequence (whole entry): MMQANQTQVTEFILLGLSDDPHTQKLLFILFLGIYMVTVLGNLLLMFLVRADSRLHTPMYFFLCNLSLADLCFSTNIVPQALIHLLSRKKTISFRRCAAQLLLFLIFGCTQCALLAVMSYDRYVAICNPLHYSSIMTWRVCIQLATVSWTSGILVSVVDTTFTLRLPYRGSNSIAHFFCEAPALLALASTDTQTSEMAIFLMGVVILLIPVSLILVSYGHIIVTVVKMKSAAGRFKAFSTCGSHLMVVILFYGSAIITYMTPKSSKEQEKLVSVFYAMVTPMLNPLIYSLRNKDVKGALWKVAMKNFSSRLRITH
How it was run: as §1

UniProt Q8VG77 = target: T10, UniProt Q8VG77
T10 sequence (whole entry): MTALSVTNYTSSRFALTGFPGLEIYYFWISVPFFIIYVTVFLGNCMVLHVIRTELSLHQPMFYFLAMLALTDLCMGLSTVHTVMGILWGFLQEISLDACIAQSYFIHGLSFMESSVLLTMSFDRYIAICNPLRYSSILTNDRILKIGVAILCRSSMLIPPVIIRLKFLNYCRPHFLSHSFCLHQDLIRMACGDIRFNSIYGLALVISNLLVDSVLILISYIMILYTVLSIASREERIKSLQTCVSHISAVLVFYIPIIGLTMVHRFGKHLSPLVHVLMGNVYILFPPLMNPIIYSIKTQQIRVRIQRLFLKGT
How it was run: as §1

UniProt Q8VG96 = target: T11, UniProt Q8VG96
T11 sequence (whole entry): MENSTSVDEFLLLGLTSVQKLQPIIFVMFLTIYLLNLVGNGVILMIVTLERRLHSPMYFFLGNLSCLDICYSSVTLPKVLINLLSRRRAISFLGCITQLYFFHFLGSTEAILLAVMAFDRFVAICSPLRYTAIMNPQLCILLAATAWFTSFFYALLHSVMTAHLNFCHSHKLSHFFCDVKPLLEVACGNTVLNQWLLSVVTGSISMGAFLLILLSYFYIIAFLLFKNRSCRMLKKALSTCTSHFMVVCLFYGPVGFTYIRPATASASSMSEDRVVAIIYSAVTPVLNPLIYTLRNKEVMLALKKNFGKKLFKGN
How it was run: as §1

| Structure (SMILES) | odorant receptor agonist call (UniProt Q8VFP5) | odorant receptor agonist call (UniProt Q8VG01) | odorant receptor agonist call (UniProt Q8VG27) | odorant receptor agonist call (UniProt Q8VG53) | odorant receptor agonist call (UniProt Q8VG64) | odorant receptor agonist call (UniProt Q8VGB9) | odorant receptor agonist call (UniProt Q8VG28) | odorant receptor agonist call (UniProt Q8VFZ6) | odorant receptor agonist call (UniProt Q8VG22) | odorant receptor agonist call (UniProt Q8VG49) | odorant receptor agonist call (UniProt Q8VG77) | odorant receptor agonist call (UniProt Q8VG96) |
| --- | --- | --- | --- | --- | --- | --- | --- | --- | --- | --- | --- | --- |
| CC(C)=CCCC(C)=CCOC(=O)C(C)C | inactive | inactive | inactive | inactive | inactive | inactive |  |  |  |  |  |  |
| CCCO | inactive | inactive | inactive | inactive | inactive | inactive |  |  |  |  |  |  |
| O=C([O-])CCCCCCC(=O)[O-].[H+].[H+] | inactive | inactive | inactive | inactive | inactive | inactive | inactive |  |  |  |  |  |
| CCCCC(=O)CC | inactive | inactive | inactive | inactive | inactive | inactive |  | inactive | inactive | inactive | inactive | inactive |
| CCCCCC(C)O (configuration not stated) | inactive | inactive | inactive | inactive | inactive | inactive |  |  |  |  |  |  |
| O=C(O)CCCCCBr | inactive | active | inactive | inactive | inactive | inactive | inactive |  |  |  |  |  |
| CCCCCOC(=O)CC | inactive | inactive | inactive | inactive | inactive | inactive |  |  |  |  |  |  |
| CCc1ccccc1O | inactive | inactive | inactive | inactive | inactive | inactive |  |  |  |  |  |  |
| C=C(C)C1CCC(C)C(O)C1 (configuration not stated) | inactive | inactive | inactive | inactive | inactive | inactive |  |  |  |  |  |  |
| CC(=O)OCCc1ccccc1 | inactive | inactive | inactive | inactive | inactive | inactive |  |  |  |  |  |  |
| CCCCCCCCOC=O | inactive | inactive | inactive | inactive | inactive | inactive |  |  |  |  |  |  |
| Cc1ccc(C(C)C)cc1 | inactive | inactive | inactive | inactive | inactive | inactive |  |  |  |  |  |  |
| CCCC(C)C(=O)OCC (configuration not stated) | inactive | inactive | inactive | inactive | inactive | inactive |  |  |  |  |  |  |
| CCC(C)O (configuration not stated) | inactive | inactive | inactive | inactive | inactive | inactive |  |  |  |  |  |  |
| CC1CCC(C(C)C)C(=O)C1 (configuration not stated) | inactive | inactive | inactive | inactive | inactive | inactive |  |  |  |  |  |  |
